Assay results taken from ChEMBL document CHEMBL2062453, “Lead optimization through VLAK protocol: new annelated pyrrolo-pyrimidine derivatives as antitumor agents” (2012).

Experiments:
Type in all cases: functional
HOP-62 = experiment: Cytotoxicity against human HOP62 cells after 48 hrs by SRB assay; details: HOP-62, 48 h; for TGI: read-out: pTGI (converted)
Method in brief: (§1)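 NCI 60-cell five-dose screen. Cells grown in RPMI 1640 with 5% FBS and 2 mM glutamine, plated at 5000–40,000 cells/well, and preincubated 24 h at 37 °C in 5% CO2. Time-zero plates fixed with TCA. Five serial dilutions of DMSO stock added, then 48 h exposure. TCA fixation, 0.4% SRB staining, absorbance read at 515 nm. GI50 from [(Ti−Tz)/(C−Tz)]×100 = 50.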

K562 = experiment: Cytotoxicity against human K562 cells after 48 hrs by SRB assay; details: K562, 48 h; method in brief: as §1
SR = experiment: Cytotoxicity against human SR cells after 48 hrs by SRB assay
Method in brief: (§2)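 NCI 60-panel five-dose screen. Cells in RPMI 1640 with 5% FBS and 2 mM glutamine, plated at 5000–40,000 cells/well and preincubated 24 h at 37 °C under 5% CO2. Five 10-fold or half-log dilutions were added from a DMSO stock for 48 h. Cells were TCA-fixed (SR settled cells: 16% final), SRB-stained and read at 515 nm. GI50 was taken where (Ti−Tz)/(C−Tz)×100 = 50.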

UACC-257 = experiment: Cytotoxicity against human UACC257 cells after 48 hrs by SRB assay; details: UACC-257, 48 h; method in brief: as §2
IGROV-1 = experiment: Cytotoxicity against human IGROV1 cells after 48 hrs by SRB assay; details: IGROV-1, 48 h; method in brief: as §1
NCI-H522 = experiment: Cytotoxicity against human NCI-H522 cells after 48 hrs by SRB assay; details: NCI-H522, 48 h
Method in brief: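 Five-dose screen, 10-fold or ½-log dilutions, compound stock in DMSO. Cells were in RPMI 1640 with 5% FBS and 2 mM glutamine at 5000–40,000 cells/well, preincubated 24 h, 37 °C, 5% CO₂, with a time-zero plate TCA-fixed. After 48 h drug exposure, cells were TCA-fixed and stained with 0.4% SRB, read at 515 nm. GI50, TGI and LC50 were derived from time-zero, control and test absorbances.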

[1] = read-out: pLC50 (the source's name) (converted)

Row | Compound | GI50 (HOP-62) [µM] | LC50 (HOP-62) [µM] | TGI (HOP-62) [µM] | GI50 (K562) [µM] | CC50 (K562; [1]) [µM] | TGI (K562; read-out: pTGI) [µM] | GI50 (SR) [µM] | CC50 (SR; [1]) [µM] | TGI (SR; read-out: pTGI) [µM] | GI50 (UACC-257) [µM] | CC50 (UACC-257; [1]) [µM] | TGI (UACC-257; read-out: pTGI (converted)) [µM] | GI50 (IGROV-1) [µM] | CC50 (IGROV-1; [1]) [µM] | TGI (IGROV-1; read-out: pTGI (converted)) [µM] | GI50 (NCI-H522) [µM] | CC50 (NCI-H522; [1]) [µM] | TGI (NCI-H522; read-out: pTGI (converted)) [µM]
1 | CSC1=Nc2c(c(C)c(-c3ccccc3)n2CCCN2CCCCC2)C2=NC(=O)CC(C)N12 (stereo unspecified) | 3.16 | > 100 | 26.3 | – | – | – | – | – | – | – | – | – | – | – | – | – | – | –
2 | CSC1=Nc2c(c(C)c(-c3ccccc3)n2CCCCl)C2=NC(=O)CN12 | 11 | > 100 | 63.1 | 5.75 | > 100 | > 100 | 3.47 | > 100 | > 100 | 12.6 | 64.6 | 28.2 | 3.55 | 95.5 | 21.4 | 3.89 | 75.9 | 19.1
